Common to all, as to assay type: functional
Assay [1] deals with Puccinia graminis f. tritici. Description: Antifungal activity against Puccinia graminis f. tritici assessed as inhibition of wheat stem rust disease on wheat cultivar Yuma at 100 ppm measured 24 hr post fungal inoculation relative to untreated control. In a few lines: (§1)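 Whole-plant protectant test: pure compounds in acetone, serially diluted in acetone to 6.25, 25 or 100 ppm and applied to plants.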

The test system of assay [2] is Zymoseptoria tritici. Briefly: Antifungal activity against Zymoseptoria tritici assessed as inhibition of wheat leaf spot disease on wheat cultivar Yuma at 25 ppm measured 24 hr post fungal inoculation relative to untreated control. An outline of the steps:
as §1

The test system of assay [3] is Plasmopara viticola. Briefly: Antifungal activity against Plasmopara viticola assessed as inhibition of grape downy mildew disease on vines cultivar Carignane plants at 25 ppm measured 24 hr post fungal inoculation relative to untreated control. In a few lines:
as §1

Assay [4] relates to Zymoseptoria tritici. Briefly: Antifungal activity against Zymoseptoria tritici assessed as inhibition of wheat leaf spot disease on wheat cultivar Yuma at 6.25 ppm measured 24 hr post fungal inoculation relative to untreated control. In a few lines: as §1
The test system of assay [5] is Puccinia graminis f. tritici. Description: Antifungal activity against Puccinia graminis f. tritici assessed as inhibition of wheat stem rust disease on wheat cultivar Yuma at 6.25 ppm measured 24 hr post fungal inoculation relative to untreated control. An outline of the steps: as §1
Assay [6] has as its system Parastagonospora nodorum. Briefly: Antifungal activity against Phaeosphaeria nodorum assessed as inhibition of glume blotch disease on wheat cultivar Yuma plants at 6.25 ppm measured 24 hr post fungal inoculation relative to untreated control. An outline of the steps: as §1
In assay [7] the test system is Plasmopara viticola. Description: Antifungal activity against Plasmopara viticola assessed as inhibition of grape downy mildew disease on vines cultivar Carignane plants at 100 ppm measured 24 hr post fungal inoculation relative to untreated control. In a few lines: as §1
The test system of assay [8] is Phytophthora infestans. Briefly: Antifungal activity against Phytophthora infestans assessed as inhibition of late tomato blight disease on tomato cultivar Rutgers plants at 25 ppm measured 24 hr post fungal inoculation relative to untreated control. In a few lines:
as §1

Assay [9] has as its system Parastagonospora nodorum. Briefly: Antifungal activity against Phaeosphaeria nodorum assessed as inhibition of glume blotch disease on wheat cultivar Yuma plants at 25 ppm measured 24 hr post fungal inoculation relative to untreated control. In a few lines:
as §1

Assay [10] concerns Phytophthora infestans. Briefly: Antifungal activity against Phytophthora infestans assessed as inhibition of late tomato blight disease on tomato cultivar Rutgers plants at 6.25 ppm measured 24 hr post fungal inoculation relative to untreated control. In a few lines: as §1
Assay [11] relates to Puccinia graminis f. tritici. Description: Antifungal activity against Puccinia graminis f. tritici assessed as inhibition of wheat stem rust disease on wheat cultivar Yuma at 25 ppm measured 24 hr post fungal inoculation relative to untreated control. In a few lines: as §1
In assay [12] the test system is Phytophthora infestans. Description: Antifungal activity against Phytophthora infestans assessed as inhibition of late tomato blight disease on tomato cultivar Rutgers plants at 100 ppm measured 24 hr post fungal inoculation relative to untreated control. An outline of the steps: as §1
In assay [13] the test system is Parastagonospora nodorum. Description: Antifungal activity against Phaeosphaeria nodorum assessed as inhibition of glume blotch disease on wheat cultivar Yuma plants at 100 ppm measured 24 hr post fungal inoculation relative to untreated control. In a few lines: as §1
Assay [14] concerns Plasmopara viticola. Briefly: Antifungal activity against Plasmopara viticola assessed as inhibition of grape downy mildew disease on vines cultivar Carignane plants at 6.25 ppm measured 24 hr post fungal inoculation relative to untreated control. An outline of the steps:
as §1

The subject of assay [15] is Zymoseptoria tritici. Description: Antifungal activity against Zymoseptoria tritici assessed as inhibition of wheat leaf spot disease on wheat cultivar Yuma at 100 ppm measured 24 hr post fungal inoculation relative to untreated control. In a few lines:
as §1

The subject of assay [16] is Phytophthora infestans. Briefly: Antifungal activity against Phytophthora infestans assessed as inhibition of late tomato blight disease on tomato cultivar Rutgers plants at 6.25 ppm measured 96 hr post fungal inoculation relative to untreated control. An outline of the steps: as §1
The subject of assay [17] is Phytophthora infestans. Description: Antifungal activity against Phytophthora infestans assessed as inhibition of late tomato blight disease on tomato cultivar Rutgers plants at 25 ppm measured 96 hr post fungal inoculation relative to untreated control. In a few lines:
as §1

In assay [18] the test system is Puccinia graminis f. tritici. Description: Antifungal activity against Puccinia graminis f. tritici assessed as inhibition of wheat stem rust disease on wheat cultivar Yuma at 6.25 ppm measured 96 hr post fungal inoculation relative to untreated control. An outline of the steps: as §1
Assay [19] deals with Puccinia graminis f. tritici. Briefly: Antifungal activity against Puccinia graminis f. tritici assessed as inhibition of wheat stem rust disease on wheat cultivar Yuma at 25 ppm measured 96 hr post fungal inoculation relative to untreated control. An outline of the steps:
as §1

Assay [20] deals with Plasmopara viticola. Briefly: Antifungal activity against Plasmopara viticola assessed as inhibition of grape downy mildew disease on vines cultivar Carignane plants at 6.25 ppm measured 96 hr post fungal inoculation relative to untreated control. An outline of the steps:
as §1

For assay [21], the system named is Puccinia graminis f. tritici. Description: Antifungal activity against Puccinia graminis f. tritici assessed as inhibition of wheat stem rust disease on wheat cultivar Yuma at 100 ppm measured 96 hr post fungal inoculation relative to untreated control. An outline of the steps: as §1
In assay [22] the test system is Plasmopara viticola. Briefly: Antifungal activity against Plasmopara viticola assessed as inhibition of grape downy mildew disease on vines cultivar Carignane plants at 100 ppm measured 96 hr post fungal inoculation relative to untreated control. In a few lines: as §1
Assay [23] relates to Phytophthora infestans. Description: Antifungal activity against Phytophthora infestans assessed as inhibition of late tomato blight disease on tomato cultivar Rutgers plants at 100 ppm measured 96 hr post fungal inoculation relative to untreated control. An outline of the steps: as §1
The subject of assay [24] is Plasmopara viticola. Briefly: Antifungal activity against Plasmopara viticola assessed as inhibition of grape downy mildew disease on vines cultivar Carignane plants at 25 ppm measured 96 hr post fungal inoculation relative to untreated control. In a few lines:
as §1

Each structure is given as a SMILES string.

Our source for the inhibition values is ChEMBL document CHEMBL3046621, “Fungicidal sesquiterpene dialdehyde cinnamates from Pseudowintera axillaris” (2006).

In the case of `C=C1[C@@H]2[C@@H](O)C=C3[C@@H](OC)O[C@@H](OC)[C@@H]3[C@@]2(C)[C@H](OC(=O)/C=C/c2ccccc2)C[C@@H]1C`, the inhibition – broadly, the change of the read-out against control, counted positive when it falls – at 100 ppm in assay [1] came to 7%; in [7] it was 0%; in [12] it was 0%; in assay [13], 0%; in assay [15], 78%. Also, the inhibition at 25 ppm in assay [2] is 33%; in assay [3], 0%; in assay [8], 0%; in [9], 0%; in [11] it was 4%. Further, the inhibition at 6.25 ppm in assay [4] turned out to be 43%; in [5], 0%; in [6], 0%; in [10], 0%; in assay [14] it was 0%.
On to `C=C1[C@@H]2[C@H](O)C=C(C=O)[C@H](C=O)[C@@]2(C)[C@H](OC(=O)/C=C/c2ccccc2)C[C@@H]1C`, for which the inhibition at 6.25 ppm in assay [16], in assay [18], in assay [4], in assay [20], in [5] and in assay [6] was 0% in each case. Also, the inhibition at 6.25 ppm in [10] was 72%; in [14], 0%. In addition, the inhibition at 25 ppm is 7% in assay [17]; 0% in assay [2]; 28% in assay [3]; 4% in [19]; 82% in assay [8]; 0% in assay [9]. Moreover, the inhibition at 25 ppm in assay [11] came out at 8%; in assay [24], 0%. Moreover, the inhibition at 100 ppm in assay [1] worked out at 77%; in [7] it was 76%; in assay [21] it was 61%; in assay [12], 100%; in [13], 73%; in assay [22], 86%. Further, the inhibition at 100 ppm in [15] is 0%; in [23] it was 3%.
In the case of `C=C1[C@@H](C)C[C@@H](OC)[C@]2(C)[C@@H](C=O)C(C=O)=CC[C@@H]12`, the inhibition at 100 ppm in assay [1] was determined as 21%; in [7], 70%; in [12], 98%; in assay [13], 20%; in assay [15], 0%. Also, the inhibition at 25 ppm in assay [2] was found to be 0%; in assay [3], 33%; in assay [8], 67%; in assay [9], 20%; in [11], 0%. For the same compound, the inhibition at 6.25 ppm was found to be 0% in [4]; 0% in assay [5]; 20% in assay [6]; 3% in assay [10]; 9% in assay [14].
Consider `C=C1[C@@H]2[C@@H](OC)C=C3[C@@H](OC)O[C@@H](OC)[C@@H]3[C@@]2(C)[C@H](O)C[C@@H]1C`, for which the inhibition at 100 ppm in [1], in assay [7], in [12], in assay [13] and in [15] was 0% in each case.
With `C=C1[C@@H]2C(=O)C=C3[C@@H](OC)O[C@@H](OC)[C@@H]3[C@@]2(C)[C@H](OC(=O)/C=C/c2ccccc2)C[C@@H]1C`, the inhibition at 100 ppm in assay [1], in assay [7], in assay [12], in [13] and in assay [15] was 0% throughout.
For the compound `C=C1[C@@H](C)C[C@@H](O)[C@]2(C)[C@@H](C=O)C(C=O)=CC[C@@H]12`, the inhibition at 100 ppm in assay [1] is 0%; in [7], 24%; in assay [12], 28%; in [13], 60%; in assay [15], 0%. Further, the inhibition at 25 ppm was found to be 0% in assay [2]; 4% in [3]; 36% in assay [8]; 0% in [9]; 0% in assay [11]. In addition, the inhibition at 6.25 ppm in assay [4] stood at 0%; in assay [5], 0%; in [6], 0%; in assay [10], 19%; in assay [14] it was 7%.
For `C=C1[C@@H](C)C[C@@H](OC(=O)/C=C/c2ccccc2)[C@@]2(C)[C@H]1CC=C(CO)[C@@H]2CO`, the inhibition at 100 ppm in [1] was 0%; in assay [7] it was 70%; in assay [12] it was 58%; in [13] it was 0%; in assay [15], 0%. The inhibition at 25 ppm in [2] amounted to 0%; in assay [3], 22%; in assay [8], 8%; in assay [9], 0%; in assay [11], 0%. The inhibition at 6.25 ppm was 0% in assay [4]; 0% in [5]; 0% in assay [6]; -6% in [10]; 4% in [14].
In the case of `C=C1[C@@H]2[C@@H](O)C=C3[C@@H](OC)O[C@@H](OC)[C@@H]3[C@@]2(C)[C@H](O)C[C@@H]1C`, the inhibition at 100 ppm in assay [1] came out at 0%; in assay [7] it was 0%; in [12], 0%; in assay [13] it was 0%; in assay [15], 11%.
Consider `C=C1[C@@H]2[C@@H](O)C=C(C=O)[C@H](C=O)[C@@]2(C)[C@H](OC(=O)/C=C/c2ccccc2)C[C@@H]1C`, for which the inhibition at 100 ppm in assay [1] stood at 85%; in [7], 89%; in assay [12], 100%; in [13] it was 96%; in assay [15], 0%. Also, the inhibition at 25 ppm in [2] came to 0%; in assay [3], 19%; in [8], 91%; in [9] it was 73%; in [11], 15%. Further, the inhibition at 6.25 ppm in assay [4] was 0%; in assay [5] it was 4%; in assay [6], 33%; in assay [10] it was 74%; in [14], 2%.
Turning to `C=C1[C@@H]2[C@@H](O)C=C3[C@@H](OC)O[C@@H](OC)[C@@H]3[C@@]2(C)[C@H](OC(=O)CCc2ccccc2)C[C@@H]1C`, the inhibition at 100 ppm in assay [1] came to 9%; in assay [7], 0%; in [12] it was 0%; in assay [13] it was 0%; in [15], 90%. In addition, the inhibition at 25 ppm in assay [2] came out at 17%; in assay [3], 0%; in assay [8], 0%; in [9], 0%; in assay [11] it was 9%. Besides, the inhibition at 6.25 ppm in assay [4] came out at 0%; in assay [5] it was 42%; in assay [6], 0%; in assay [10] it was 0%; in assay [14], 0%.
